{"data": "Experimental data from different studies", "target": "High affinity nerve growth factor receptor (NTRK1, Homo sapiens, UniProt P04629)", "note": "Protocols differ between the studies behind these lines."}
{"SMILES": "COc1cc(Nc2cnc(C#N)c(O[C@H](C)CN(C)C)n2)ncc1-c1cnn(C)c1", "assay": "enzyme activity, inhibitor, radiometric", "setting": "10 µM", "measurement": "remaining activity", "value": "28%"}
{"SMILES": "O=C(Nc1cccc(C(=O)Nc2ccc3[nH]ncc3c2)c1)Nc1ccccc1F", "assay": "enzyme activity, inhibitor, FRET", "setting": "1 µM", "measurement": "inhibition", "value": "42.7%"}
{"SMILES": "Cc1ccc(C(=O)NCc2ccsc2)cc1C#Cc1cn(C(C)C)c2ncnc(N)c12", "assay": "enzyme activity, inhibitor", "setting": "1 µM", "measurement": "activity vs control", "value": "74%"}
{"SMILES": "COc1cc(/C=C/C(=O)CC(=O)/C=C/c2ccc(O)c(OC)c2)ccc1O", "assay": "enzyme activity, inhibitor", "setting": "1 µM", "measurement": "activity vs control", "value": "93%"}
{"SMILES": "Cc1sc(C(=O)NC2COC2)cc1-n1cc(NC(=O)Nc2c(F)cccc2Cl)cn1", "assay": "enzyme activity, inhibitor", "setting": "10 µM", "measurement": "remaining activity", "value": "81%"}
{"SMILES": "CC(C)(C)c1nc(-c2cccc(NS(=O)(=O)c3c(F)cccc3F)c2F)c(-c2ccnc(N)n2)s1", "assay": "enzyme activity, inhibitor, radiometric", "setting": "1 µM", "measurement": "remaining activity", "value": "78%"}
{"SMILES": "O=C(Nc1ccc(Br)cc1)Nc1cccc(C(=O)Nc2ccc3[nH]ncc3c2)c1", "assay": "enzyme activity, inhibitor, FRET", "setting": "1 µM", "measurement": "inhibition", "value": "50.5%"}
{"SMILES": "CCN(CC)CCNC(=O)c1c(C)[nH]c(/C=C2\\C(=O)Nc3ccc(F)cc32)c1C", "assay": "enzyme activity, inhibitor", "setting": "1 µM", "measurement": "remaining activity", "value": "2%"}
{"SMILES": "CCC(=N\\O)/C(C)=C/c1ccc(F)cc1", "assay": "cell-free assay, competition with immobilised ligand", "setting": "1 µM", "measurement": "remaining binding", "value": "83%"}
{"SMILES": "O=C(Nc1cnn(-c2csc(C(=O)NC3COC3)c2)c1)Nc1ccccc1Cl", "assay": "enzyme activity, inhibitor", "setting": "5 µM", "measurement": "remaining activity", "value": "100%"}
{"SMILES": "C[C@@H]1CN(c2cc(-c3n[nH]c4ccc(OC5(C)CC5)cc34)ncn2)C[C@H](C)O1", "assay": "cell-free assay, competition with immobilised ligand", "setting": "0.1 µM", "measurement": "remaining binding", "value": "73%"}
{"SMILES": "Cc1[nH]c(/C=C2\\C(=O)Nc3ccc(F)cc32)c(C)c1C(=O)N[C@H]1CCN(C(=O)N(C)C)C1", "assay": "enzyme activity, inhibitor", "setting": "1 µM", "measurement": "remaining activity", "value": "5%"}
{"SMILES": "CCN(CC)c1ccc(C2=NNC(=O)CC2C)cc1[N+](=O)[O-] (stereo not drawn)", "assay": "enzyme activity, inhibitor", "setting": "10 µM", "measurement": "remaining activity", "value": "118%"}
{"SMILES": "O=C(Nc1ccc2[nH]ncc2c1)c1cccc(NC(=O)c2cc(C(F)(F)F)ccc2F)c1", "assay": "enzyme activity, inhibitor, FRET", "setting": "1 µM", "measurement": "inhibition", "value": "34%"}
{"SMILES": "COc1ccc2c(c1)O[C@H](c1ccc(OC)c(OC)c1)C[C@@H]2NC(=O)C1(c2ccc3c(c2)OC(F)(F)O3)CC1", "assay": "cell-free assay, competition with immobilised ligand", "setting": "1 µM", "measurement": "remaining binding", "value": "100%"}
{"SMILES": "O=C(Cc1ccc(C(F)(F)F)cc1)Nc1cccc(C(=O)Nc2ccc3[nH]ncc3c2)c1", "assay": "enzyme activity, inhibitor, FRET", "setting": "1 µM", "measurement": "inhibition", "value": "46%"}
{"SMILES": "CC(=O)N1CCC(c2ccc(C(=O)NC(=N)N)cc2C(F)(F)F)CC1", "assay": "cell-free assay, competition with immobilised ligand", "setting": "1 µM", "measurement": "remaining binding", "value": "100%"}
{"SMILES": "N#CCCc1ccc2c(c1)-c1[nH]c3ccc([N+](=O)[O-])cc3c1CC(=O)N2", "assay": "cell-free assay", "setting": "0.5 µM", "measurement": "remaining signal", "value": "115%"}
{"SMILES": "Cc1ccc(C(=O)Nc2ccc(CN3CCN(C)CC3)c(C(F)(F)F)c2)cc1C#Cc1cnc2cccnn12", "assay": "cell-free assay", "setting": "23.5 nM", "measurement": "remaining signal", "value": "26%"}
{"SMILES": "CN(C)C1CCN(CC#Cc2nn(C3CCCC3)c3nc(NCc4ccccc4)ncc23)C1 (stereo not drawn)", "assay": "enzyme activity, inhibitor, FRET", "setting": "1 µM", "measurement": "inhibition", "value": "17%"}
{"SMILES": "CNC(=O)Nc1ccc2c(c1)CC[C@@]21OC(=O)N(CC(=O)N(Cc2ccc(F)cc2)[C@@H](C)C(F)(F)F)C1=O", "assay": "cell-free assay, competition with immobilised ligand", "setting": "1 µM", "measurement": "remaining binding", "value": "81%"}
{"SMILES": "O=C(Nc1cccc(F)c1)Nc1cccc(C(=O)Nc2ccc3[nH]ncc3c2)c1", "assay": "enzyme activity, inhibitor, FRET", "setting": "1 µM", "measurement": "inhibition", "value": "51.3%"}
{"SMILES": "CCOCCn1cc(C(=O)Nc2ccc(-n3nc(-c4cccnc4)cc3C(F)(F)F)cn2)ccc1=O", "assay": "cell-free assay, competition with immobilised ligand", "setting": "1 µM", "measurement": "remaining binding", "value": "100%"}
{"SMILES": "C[C@@H]1CCN(C(=O)CC#N)C[C@@H]1N(C)c1ncnc2[nH]ccc12", "assay": "cell-free assay", "setting": "0.5 µM", "measurement": "remaining signal", "value": "94.1%"}
{"SMILES": "CCCOc1ccc(OC)c(F)c1C(=O)c1ccc(C(=O)N[C@@H]2CNC[C@H]2NC(=O)c2ccc3[nH]ncc3c2)cc1", "assay": "enzyme activity, inhibitor", "setting": "10 µM", "measurement": "remaining activity", "value": "46%"}
{"SMILES": "FC(F)(F)Oc1cccc(-c2cnc3ccc(-c4ccncc4)nn23)c1", "assay": "enzyme activity, inhibitor, radiometric", "setting": "5 µM", "measurement": "activity vs control", "value": "15%"}
{"SMILES": "CNC(=O)c1ccc(Nc2ncc(C(F)(F)F)c(NCc3nccnc3N(C)S(C)(=O)=O)n2)cc1", "assay": "binding, competition with immobilised ligand", "setting": "1 µM", "measurement": "remaining binding", "value": "13%"}
{"SMILES": "O=C(Nc1cccc(Cl)c1)Nc1cccc(C(=O)Nc2ccc3[nH]ncc3c2)c1", "assay": "enzyme activity, inhibitor, FRET", "setting": "1 µM", "measurement": "inhibition", "value": "47.4%"}
{"SMILES": "Nc1cnc(N2CCc3cc(S(=O)(=O)Nc4c(F)cc(Cl)cc4F)cc(N4CCCC4=O)c32)nc1", "assay": "cell-free assay, competition with immobilised ligand", "setting": "1 µM", "measurement": "remaining binding", "value": "100%"}
{"SMILES": "Oc1cccc(-c2nc(N3CCOCC3)c3oc4ncccc4c3n2)c1", "assay": "enzyme activity, inhibitor", "setting": "10 µM", "measurement": "remaining activity", "value": "93%"}
